Measurements reported in ChEMBL document CHEMBL4480410, “Targeting the MKK7-JNK (Mitogen-Activated Protein Kinase Kinase 7-c-Jun N-Terminal Kinase) Pathway with Covalent Inhibitors” (J Med Chem, 2019).
Converted amounts (≈) assume the structure as drawn. The source made the active and inactive calls. The calls are words filed in the database; no cut-off is given here.

What was measured:
[1] = Inhibition of N-terminal His-tagged MKK7 beta1 S273D/T275D double mutant (unknown origin) expressed in insect cells using JNK1 K55M mutant as substrate by ADP-Glo assay; set-up: species or system Homo sapiens
Summary of the method: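 ADP-Glo luminescence run per supplier protocol. Kinase: MKK7 beta1 (aa 1-462, TEV-cleavable N-terminal His6 tag, S273D/T275D) expressed in Sf9 insect cells, used at 20 nM. Substrate: JNK1 K55M at 5 µM. Compound dispensed acoustically; read on plate reader.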

[2] = target: Epidermal growth factor receptor (Homo sapiens, UniProt P00533, L858R/T790M); test: Inhibition of EGFR L858R/T790M double mutant (unknown origin) by HTRF assay
Chain of Epidermal growth factor receptor (Homo sapiens, UniProt P00533, L858R/T790M) (P00533 25-1210 T790M/L858R limits assumed): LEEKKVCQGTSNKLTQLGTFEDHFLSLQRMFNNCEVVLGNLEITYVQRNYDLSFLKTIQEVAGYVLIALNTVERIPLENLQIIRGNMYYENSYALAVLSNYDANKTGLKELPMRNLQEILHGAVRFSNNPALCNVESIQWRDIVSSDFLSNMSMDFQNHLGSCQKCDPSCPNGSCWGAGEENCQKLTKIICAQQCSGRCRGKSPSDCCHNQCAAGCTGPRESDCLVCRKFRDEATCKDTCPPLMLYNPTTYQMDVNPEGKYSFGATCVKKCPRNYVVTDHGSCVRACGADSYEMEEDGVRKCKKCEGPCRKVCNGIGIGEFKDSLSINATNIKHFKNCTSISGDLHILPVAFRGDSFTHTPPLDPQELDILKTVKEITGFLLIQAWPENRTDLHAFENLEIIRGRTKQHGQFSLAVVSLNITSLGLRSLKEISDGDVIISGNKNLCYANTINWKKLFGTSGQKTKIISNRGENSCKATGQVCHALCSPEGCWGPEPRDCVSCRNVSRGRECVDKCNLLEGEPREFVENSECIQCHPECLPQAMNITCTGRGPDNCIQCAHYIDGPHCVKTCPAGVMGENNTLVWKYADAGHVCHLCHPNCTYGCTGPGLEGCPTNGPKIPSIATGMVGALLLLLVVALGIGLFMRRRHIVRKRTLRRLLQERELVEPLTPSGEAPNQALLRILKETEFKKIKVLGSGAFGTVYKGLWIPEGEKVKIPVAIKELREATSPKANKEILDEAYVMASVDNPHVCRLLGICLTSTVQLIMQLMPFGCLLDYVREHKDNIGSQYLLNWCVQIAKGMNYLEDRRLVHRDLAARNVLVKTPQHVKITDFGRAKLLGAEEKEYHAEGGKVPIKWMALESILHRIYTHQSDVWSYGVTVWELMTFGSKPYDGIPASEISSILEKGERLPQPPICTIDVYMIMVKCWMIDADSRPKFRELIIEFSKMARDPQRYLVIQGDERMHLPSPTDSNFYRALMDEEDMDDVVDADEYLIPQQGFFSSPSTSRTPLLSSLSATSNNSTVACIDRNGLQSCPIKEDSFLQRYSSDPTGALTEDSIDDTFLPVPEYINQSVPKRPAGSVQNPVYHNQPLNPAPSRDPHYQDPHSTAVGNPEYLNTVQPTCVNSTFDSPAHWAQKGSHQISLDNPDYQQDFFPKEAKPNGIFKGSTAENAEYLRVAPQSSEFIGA

[3] = target: Epidermal growth factor receptor (Homo sapiens, UniProt P00533); test: Inhibition of wild type EGFR (unknown origin) by HTRF assay
Chain of Epidermal growth factor receptor (Homo sapiens, UniProt P00533) (P00533 whole entry): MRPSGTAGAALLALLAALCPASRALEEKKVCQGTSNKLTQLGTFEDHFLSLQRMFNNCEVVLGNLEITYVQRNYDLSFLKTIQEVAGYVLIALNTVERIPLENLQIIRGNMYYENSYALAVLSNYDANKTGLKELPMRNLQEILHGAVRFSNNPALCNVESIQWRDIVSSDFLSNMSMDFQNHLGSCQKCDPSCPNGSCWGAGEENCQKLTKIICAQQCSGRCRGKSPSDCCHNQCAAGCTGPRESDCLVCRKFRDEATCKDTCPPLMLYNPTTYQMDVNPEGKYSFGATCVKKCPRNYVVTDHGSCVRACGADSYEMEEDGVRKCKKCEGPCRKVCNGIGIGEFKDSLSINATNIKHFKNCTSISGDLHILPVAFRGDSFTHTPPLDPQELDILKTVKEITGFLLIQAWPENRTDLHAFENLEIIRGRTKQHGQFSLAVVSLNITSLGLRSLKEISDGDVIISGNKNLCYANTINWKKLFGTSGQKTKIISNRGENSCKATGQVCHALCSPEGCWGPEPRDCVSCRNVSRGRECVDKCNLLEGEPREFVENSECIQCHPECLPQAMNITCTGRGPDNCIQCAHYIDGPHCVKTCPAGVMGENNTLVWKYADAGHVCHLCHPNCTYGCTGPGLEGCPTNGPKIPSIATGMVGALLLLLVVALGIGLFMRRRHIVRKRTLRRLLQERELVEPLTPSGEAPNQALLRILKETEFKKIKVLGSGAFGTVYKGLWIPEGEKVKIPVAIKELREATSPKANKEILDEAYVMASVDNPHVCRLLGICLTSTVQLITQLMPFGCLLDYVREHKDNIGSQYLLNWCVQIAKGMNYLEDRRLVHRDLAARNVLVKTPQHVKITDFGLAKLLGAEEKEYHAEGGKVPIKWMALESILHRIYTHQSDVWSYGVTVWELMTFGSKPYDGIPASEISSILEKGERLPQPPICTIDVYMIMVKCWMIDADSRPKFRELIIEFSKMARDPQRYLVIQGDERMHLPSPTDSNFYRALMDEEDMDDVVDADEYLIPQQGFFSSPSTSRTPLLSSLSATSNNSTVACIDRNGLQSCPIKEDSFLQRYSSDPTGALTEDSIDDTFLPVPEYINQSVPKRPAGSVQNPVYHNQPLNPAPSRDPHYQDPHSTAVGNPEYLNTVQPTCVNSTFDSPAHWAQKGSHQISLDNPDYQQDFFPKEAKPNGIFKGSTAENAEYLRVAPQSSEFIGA

[4] = target: T1, Dual specificity mitogen-activated protein kinase kinase 7 (Homo sapiens) (UniProt O14733); test: Covalent binding affinity to MKK7 (unknown origin) assessed as formation of covalent bond with Cys218 residues by MS/MS analysis
T1 sequence (whole entry): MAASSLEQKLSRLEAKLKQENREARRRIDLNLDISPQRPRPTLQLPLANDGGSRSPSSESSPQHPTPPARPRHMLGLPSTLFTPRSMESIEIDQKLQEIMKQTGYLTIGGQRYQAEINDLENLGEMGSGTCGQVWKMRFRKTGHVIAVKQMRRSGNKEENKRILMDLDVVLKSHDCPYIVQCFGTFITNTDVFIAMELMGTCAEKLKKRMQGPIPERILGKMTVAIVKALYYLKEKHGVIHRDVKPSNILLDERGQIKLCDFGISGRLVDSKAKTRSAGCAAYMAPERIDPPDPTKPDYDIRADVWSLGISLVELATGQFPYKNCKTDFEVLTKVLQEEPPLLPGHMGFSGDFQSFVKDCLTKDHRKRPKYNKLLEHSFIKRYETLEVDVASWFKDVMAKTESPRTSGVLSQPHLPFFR
Summary of the method: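 Protein at 1 mg/mL incubated with 2-fold molar excess of compound, 30 min on ice, then denatured and run on 15% SDS gel. Band excised, reduced with 50 mM DTT (1 h, 37 °C), alkylated with 55 mM iodoacetamide (1 h, 20 °C), digested with 0.1 mg/mL trypsin 20 h at 30 °C, acidified with TFA. Analysed by ion-trap MS/MS.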

[5] = target: T2, Dual specificity mitogen-activated protein kinase kinase 7 (Mus musculus) (UniProt Q8CE90); test: Inhibition of MKK7 in mouse DRG cells assessed as reduction in JNK phosphorylation at 1 uM after 2 hrs by Western blot analysis; type: cell-based
T2 sequence (whole entry): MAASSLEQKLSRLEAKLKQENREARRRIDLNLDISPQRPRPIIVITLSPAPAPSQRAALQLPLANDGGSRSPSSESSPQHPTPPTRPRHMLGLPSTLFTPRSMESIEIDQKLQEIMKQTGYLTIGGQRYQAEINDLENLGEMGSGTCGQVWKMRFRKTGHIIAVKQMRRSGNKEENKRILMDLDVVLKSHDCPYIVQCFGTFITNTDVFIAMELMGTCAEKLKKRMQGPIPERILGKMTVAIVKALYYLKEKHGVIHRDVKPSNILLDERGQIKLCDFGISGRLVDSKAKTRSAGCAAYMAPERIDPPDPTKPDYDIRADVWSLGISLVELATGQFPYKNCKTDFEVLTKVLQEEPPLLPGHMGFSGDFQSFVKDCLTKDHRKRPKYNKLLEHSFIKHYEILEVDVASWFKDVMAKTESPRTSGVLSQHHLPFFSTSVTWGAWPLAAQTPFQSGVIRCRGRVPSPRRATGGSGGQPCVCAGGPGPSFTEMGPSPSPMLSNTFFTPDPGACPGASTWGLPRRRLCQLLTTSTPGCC
Summary of the method: (§1)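 Dissociated DRG neurons plated on laminin for 3 h, medium replaced, compound added for a further 2 h. Neurons lysed in RIPA buffer with phosphatase inhibitors. Western blots probed for phospho-cJun, cJun, phospho-JNK and JNK.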

[6] = target: T2, Dual specificity mitogen-activated protein kinase kinase 7 (Mus musculus); test: Inhibition of MKK7 in mouse DRG cells assessed as reduction in cJUN phosphorylation at 1 uM after 2 hrs by Western blot analysis; type: cell-based; summary of the method: as §1
[7] = Permeability of the compound assessed as drug flux at 500 uM after 16 hrs by PAMPA; type: ADME
Summary of the method: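 10 mM DMSO stock diluted to 500 µM final in 50 mM Hepes pH 7.4 on membrane coated with 10% dioleoylphosphatidylcholine, 0.5% cholesterol in dodecane; 16 h room temperature, wet chamber.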

[8] = Apparent permeability across apical to basolateral side in MDCK2-MDR1 cells at 10 uM after 2 hrs by transwell membrane based assay; type: ADME, cell-based, Canis lupus familiaris; details: dog, MDCK-MDR1
Summary of the method: (§2)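 Compound at 10 µM in HBSS added to apical or basolateral side of MDCKII-MDR1 monolayer, 2 h at 37 °C. Both sides quantified by LC-MS/MS; Papp A–B or B–A from receiver concentration and volume, time, membrane area and initial donor concentration.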

[9] = Protein binding in human plasma at 5 uM after 6 hrs by LC/MS analysis; type: ADME, cell-free; details: read-out: PPB (converted)
Summary of the method: (§3)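 Equilibrium dialysis of plasma with compound at 5 µM, 6 h at 37 °C; final compound concentrations determined by LC/MS to give percent bound.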

[10] = Apparent permeability across apical to basolateral side in human Caco2 cells at 5 uM after 2 hrs by transwell membrane based assay; type: ADME, cell-based; details: Caco-2
Summary of the method: (§4)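 10 mM DMSO stock diluted to 5 µM final in HBSS pH 7.4; 2 h at 37 °C, 5% CO2 on Caco-2 monolayers grown 21 days on transwell membranes.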

[11] = Protein binding in mouse plasma at 5 uM after 6 hrs by LC/MS analysis; type: ADME, cell-free; details: read-out: PPB (converted); summary of the method: as §3
[12] = Apparent permeability across basolateral to apical side in MDCK2-MDR1 cells at 10 uM after 2 hrs by transwell membrane based assay; type: ADME, cell-based, Canis lupus familiaris; details: dog, MDCK-MDR1; summary of the method: as §2
[13] = Stability in human plasma assessed as compound remaining at 5 uM after 1 hr by LC/MS analysis; type: ADME, cell-free; details: read-out: Stability
Summary of the method: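 Compound at 5 µM incubated 1 h at 37 °C in human or mouse plasma; percentage remaining quantified by LC/MS.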

[14] = Kinetic solubility of the compound in Hepes buffer at pH 7.4 after 90 mins; type: physicochemical; details: read-out: Kinetic_solubility
Summary of the method: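 Compound diluted from 10 mM DMSO stock to 500 µM final in 50 mM Hepes, pH 7.4, shaken 90 min at room temperature. Filtered through 0.2 µm PVDF, then OD scanned 250–500 nm in 10 nm steps. Solubility taken from AUC, normalized to a dilution in acetonitrile.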

[15] = Apparent permeability across basolateral to apical side in human Caco2 cells at 5 uM after 2 hrs by transwell membrane based assay; type: ADME, cell-based, Caco-2; details: caco-2, 2 h, 5 µM; summary of the method: as §4

C=CC(=O)N1CCC[C@@H](n2nc(-c3cn(C)c4ccccc34)c3c(N)ncnc32)C1 gave an IC50 [1] of 302 nM.

With C=CC(=O)N1CCC[C@@H](n2nc(-c3cn(-c4cc(C(F)(F)F)cnc4C#N)nn3)c3c(N)ncnc32)C1 the IC50 [2] was 28 nM, the IC50 [1] was 788 nM and the IC50 [3] was 6 nM.

Work on C=CC(=O)N1CCC[C@@H](n2nc(-c3cn(Cc4nc5ccc(Cl)cn5c4Br)nn3)c3c(N)ncnc32)C1 yielded an IC50 [2] of 104 nM, an IC50 [1] of 669 nM and an IC50 [3] of 85 nM.

In the case of C#Cc1nn([C@@H]2CCCN(C(=O)C=C)C2)c2ncnc(N)c12, the Activity [4] is reported as “Active” and the IC50 [1] is reported as 40 nM.

In the case of CCC(=O)N1CCC[C@@H](n2nc(-c3cn(-c4ccc(C(C)=O)cc4)nn3)c3c(N)ncnc32)C1, the IC50 [2] is reported as 677 nM, the inhibition [5] is reported as “inactive” and the inhibition [6] is reported as “inactive”. For the same compound, the IC50 [1] was greater than 10000 nM and the IC50 [3] was 649 nM.

C=CC(=O)N1CCC[C@@H](n2nc(-c3ccc(Oc4ccccc4)cc3)c3c(N)ncnc32)C1 [IBRUTINIB] gave a permeability [7] of 38%, a Papp A→B at 2 h, 10 µM [8] of 22 ×10⁻⁶ cm/s and a fraction unbound at 6 h, 5 µM [9] of 0.024. For the same compound, the Papp A→B at 2 h, 5 µM [10] was 40 ×10⁻⁶ cm/s, the fraction unbound at 6 h, 5 µM [11] was 0.011 and the Papp B→A at 2 h, 10 µM [12] was 3 ×10⁻⁶ cm/s. The remaining at 1 h, 5 µM [13] was 79.7%, the solubility kinetic at 1.5 h [14] was 36 µM (≈ 15.9 µg/mL) and the Activity [4] was “Active”. For the same compound, the IC50 [1] was 78 nM and the Papp [15] was 0.9 ×10⁻⁶ cm/s.
